Here are results for three compounds from PubChem BioAssay AID624397 (The Scripps Research Institute Molecular Screening Center, 2012).

For the experiment, the system named is MCF7 proliferation, sulforhodamine B absorbance, 7-10 days. In words: breast cancer cell growth suppression – MCF7, absorbance, set 2, counter-screen for AHR activator project, late-stage follow-up (AID 624397). In a few lines:
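System: MCF7 human ER-positive breast cancer cells; Buffer or medium: a-MEM growth medium with 10% fetal bovine serum; Timing: dosing from 24 h after plating, renewed every 48 h, 37 °C; Measured by: SRB absorbance at 490 nm, 650 nm background removed; Repeats: at least triplicates.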
On the technique in general: A counterscreen serves to expose hits that act by an unwanted route or on another target.
For `Cc1ccc(-c2cc(-c3ccc(Cl)cc3)n[nH]2)c(O)c1`, the IC50 was 3 µM.
For the compound `Cc1ccc(-c2cc(-c3ccc(F)cc3)n[nH]2)c(O)c1`, the IC50 is 3 µM.
The value for `Cc1ccc(-c2cc(-c3cccc(F)c3)n[nH]2)c(O)c1` was 3 µM.

What is called IC50 is the midpoint of a concentration-inhibition curve.
